The target of assay [1] is DNA topoisomerase 2-alpha (Homo sapiens) (UniProt P11388). In words: Inhibition of human topoisomerase 2 alpha-mediated relaxation of supercoiled pBR322 DNA at 20 uM after 30 mins by agarose gel electrophoresis. In outline:
(§1)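 Human topo II (0.3 U) with 0.2 μg pBR322 in 50 mM Tris–HCl pH 8.0, 120 mM KCl, 10 mM MgCl2, 0.5 mM ATP, 0.5 mM DTT and BSA. Compound at 20 or 100 μM, 37 °C for 30 min. Stopped with 0.77% SDS/77 mM EDTA, run on 1% agarose at 1.5 V/cm for 10 h in TBE, stained with ethidium bromide.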

For assay [2] the target is unchanged. In words: Inhibition of human topoisomerase 2 alpha-mediated relaxation of supercoiled pBR322 DNA at 100 uM after 30 mins by agarose gel electrophoresis. In outline:
as §1

The species named for assay [3] is Bos taurus. In words: Inhibition of calf thymus topoisomerase 1-mediated relaxation of supercoiled pBR322 DNA at 100 uM after 30 mins by agarose gel electrophoresis. In outline: (§2)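 Compound at 20 or 100 μM, 37 °C for 30 min. Stopped with SDS/dye mix, run on 1% agarose in TBE for 10 h, stained with ethidium bromide (0.5 μg/mL).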
Assay [4] is filed under the species Bos taurus. In words: Inhibition of calf thymus topoisomerase 1-mediated relaxation of supercoiled pBR322 DNA at 20 uM after 30 mins by agarose gel electrophoresis. In outline:
as §2

Another assay deals with MDA-MB-231. In words: Cytotoxicity against human MDA-MB-231 cells after 3 days. Format: functional, cell-based. The following applies: MDA-MB-231, 72 h. In outline:
(§3)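 Cells seeded at 2–4 × 10⁴ per well and held overnight at 37 °C, 5% CO₂ in medium with 10% FBS. On day 1 the medium was replaced with medium holding graded compound concentrations. Absorbance read at 450 nm. IC50 from a four-parameter logistic fit of the 450 nm readings.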

A further assay deals with HCT-116. In words: Cytotoxicity against human HCT116 cells after 3 days. The following applies: HCT-116, 72 h. Type of assay: functional, cell-based. In outline: as §3
The next assay has as its system HeLa. In words: Cytotoxicity against human HeLa cells after 3 days. Type of assay: functional, cell-based. The following applies: 72 h. In outline:
as §3

The next assay has as its system DU-145. In words: Cytotoxicity against human DU145 cells after 3 days. Type of assay: functional, cell-based. The following applies: DU-145, 72 h. In outline:
as §3

The test system of another assay is MCF7. In words: Cytotoxicity against human MCF7 cells after 3 days. Type of assay: functional, cell-based. The following applies: MCF7, 72 h. In outline: as §3

Structures can show the parent of a compound that is named as a salt. Some results are limits rather than exact numbers.

Sequence of DNA topoisomerase 2-alpha (Homo sapiens) (P11388 whole entry): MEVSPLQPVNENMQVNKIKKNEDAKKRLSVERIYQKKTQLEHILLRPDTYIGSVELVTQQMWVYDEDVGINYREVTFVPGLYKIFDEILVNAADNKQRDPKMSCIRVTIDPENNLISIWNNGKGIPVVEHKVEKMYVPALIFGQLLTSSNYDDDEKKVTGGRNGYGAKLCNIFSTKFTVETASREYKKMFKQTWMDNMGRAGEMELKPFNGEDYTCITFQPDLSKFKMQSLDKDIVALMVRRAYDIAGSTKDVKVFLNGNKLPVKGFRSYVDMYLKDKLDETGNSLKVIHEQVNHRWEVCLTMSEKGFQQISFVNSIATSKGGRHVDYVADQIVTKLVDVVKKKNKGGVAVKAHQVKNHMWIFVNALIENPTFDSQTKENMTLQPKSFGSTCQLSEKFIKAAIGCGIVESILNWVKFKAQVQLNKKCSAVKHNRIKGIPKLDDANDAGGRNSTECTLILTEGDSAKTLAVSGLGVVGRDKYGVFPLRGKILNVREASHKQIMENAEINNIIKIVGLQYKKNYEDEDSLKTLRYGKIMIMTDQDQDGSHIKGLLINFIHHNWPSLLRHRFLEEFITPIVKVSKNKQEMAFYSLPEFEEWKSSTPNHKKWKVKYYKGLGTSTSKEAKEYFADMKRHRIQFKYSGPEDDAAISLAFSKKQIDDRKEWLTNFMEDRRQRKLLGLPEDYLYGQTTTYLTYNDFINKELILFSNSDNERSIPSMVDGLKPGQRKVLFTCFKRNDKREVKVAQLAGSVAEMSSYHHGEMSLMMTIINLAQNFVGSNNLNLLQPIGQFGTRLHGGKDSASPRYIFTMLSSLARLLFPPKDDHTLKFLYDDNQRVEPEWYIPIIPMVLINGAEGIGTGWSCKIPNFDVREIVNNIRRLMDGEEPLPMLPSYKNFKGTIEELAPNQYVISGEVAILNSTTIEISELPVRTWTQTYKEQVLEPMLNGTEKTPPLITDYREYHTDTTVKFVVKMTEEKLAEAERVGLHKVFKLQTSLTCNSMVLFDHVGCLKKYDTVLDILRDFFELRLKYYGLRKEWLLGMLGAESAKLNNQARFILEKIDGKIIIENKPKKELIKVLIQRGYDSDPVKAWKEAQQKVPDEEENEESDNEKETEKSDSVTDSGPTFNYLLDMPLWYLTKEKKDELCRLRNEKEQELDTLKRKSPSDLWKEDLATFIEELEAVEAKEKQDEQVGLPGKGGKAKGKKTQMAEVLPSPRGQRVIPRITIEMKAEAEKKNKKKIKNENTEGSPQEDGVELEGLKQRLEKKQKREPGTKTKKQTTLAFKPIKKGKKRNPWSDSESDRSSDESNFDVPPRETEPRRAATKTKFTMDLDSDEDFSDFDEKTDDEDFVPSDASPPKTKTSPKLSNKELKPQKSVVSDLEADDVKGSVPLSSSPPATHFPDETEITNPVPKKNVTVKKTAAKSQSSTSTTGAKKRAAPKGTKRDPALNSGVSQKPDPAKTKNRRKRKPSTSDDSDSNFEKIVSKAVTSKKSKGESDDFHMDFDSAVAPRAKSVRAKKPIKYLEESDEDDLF

As to `c1coc(-c2cc(-c3ccsc3)nc(-c3ccsc3)c2)c1`, the inhibition in assay [1] came out at 0%; in assay [2], 32%; in the assay filed under Bos taurus [3], 0%; in the assay filed under Bos taurus [4], 0%.
As for `Cc1ccc(-c2cc(-c3ccsc3)nc(-c3cccs3)c2)o1`, the inhibition in [1] came to 0%; in assay [2] it was 2%; in the assay filed under Bos taurus [3], 0%; in the assay listed under Bos taurus [4] it was 0%.
With `Cc1ccc(-c2cc(-c3ccsc3)nc(-c3cc(C)sc3C)c2)o1`, the inhibition in assay [1] turned out to be 0%; in [2], 7%; in the assay listed under Bos taurus [3], 0%; in the assay filed under Bos taurus [4], 0%.
As for `c1coc(-c2cc(-c3ccsc3)nc(-c3cccs3)c2)c1`, the inhibition in [1] turned out to be 0%; in assay [2], 34%; in the assay listed under Bos taurus [3], 12%; in the assay filed under Bos taurus [4], 5%.
For `Cc1ccc(-c2cc(-c3cccs3)nc(-c3sccc3C)c2)o1`, in that order: 15%, 25%, 0% and 0%.
On the same counts, the results for `Cc1ccc(-c2cc(-c3cccs3)nc(-c3cc(C)sc3C)c2)o1` are 0%, 0%, 5% and 0%.
For `Cc1ccsc1-c1cc(-c2ccoc2)cc(-c2cccs2)n1`, in that order: 7%, 3%, 9% and 3%.
Consider `Cc1ccc(-c2cc(-c3cccs3)nc(-c3cccs3)c2)o1`, for which the inhibition worked out at 0% in assay [1], 8% in [2], 3% in the assay filed under Bos taurus [3] and 0% in the assay listed under Bos taurus [4].
`CC[C@@]1(O)C(=O)OCc2c1cc1n(c2=O)Cc2cc3ccccc3nc2-1` [CAMPTOTHECIN]: the IC50 in the assay on MDA-MB-231 came to 1.1 µM; with HCT-116, 2.77 µM; with HeLa it was 1.85 µM; with DU-145, 1.46 µM; with MCF7 it was 7.42 µM. Moreover, the inhibition in the assay listed under Bos taurus [3] stood at 54%; in the assay filed under Bos taurus [4] it was 41%.
For `Cc1ccsc1-c1cc(-c2ccoc2)cc(-c2sccc2C)n1`, the inhibition was found to be 0% in assay [1], 0% in assay [2], 30% in the assay filed under Bos taurus [3] and 15% in the assay filed under Bos taurus [4].
For `COc1cccc2c1C(=O)c1c(O)c3c(c(O)c1C2=O)C[C@@](O)(C(=O)CO)C[C@@H]3O[C@H]1C[C@H](N)[C@H](O)[C@H](C)O1` [DOXORUBICIN HYDROCHLORIDE], the IC50 in the assay on MDA-MB-231 turned out to be 1.16 µM; in the assay on HeLa, 1.6 µM; in the assay on DU-145 it was 1.3 µM.
As for `Cc1ccsc1-c1cc(-c2ccco2)cc(-c2cccs2)n1`, the IC50 was 59.6 µM with MDA-MB-231; 56.4 µM in the assay with HCT-116; 17.9 µM in the assay with HeLa; above 100 µM in the assay on DU-145; above 100 µM with MCF7. In addition, the inhibition came to 9% in assay [1], 28% in assay [2], 51% in the assay filed under Bos taurus [3] and 12% in the assay filed under Bos taurus [4].
`Cc1ccsc1-c1cc(-c2ccco2)cc(-c2ccsc2)n1`: the IC50 with MDA-MB-231 is 41.8 µM; with HCT-116, 51.1 µM; in the assay with HeLa, 19.2 µM; in the assay with DU-145, above 100 µM; in the assay with MCF7, above 100 µM. In addition, the inhibition in assay [1] is 11%; in [2], 58%; in the assay filed under Bos taurus [3], 52%; in the assay listed under Bos taurus [4], 9%.
As to `c1csc(-c2cc(-c3ccoc3)cc(-c3ccsc3)n2)c1`, the inhibition was 1% in assay [1], 18% in [2], 0% in the assay listed under Bos taurus [3] and 0% in the assay filed under Bos taurus [4].
With `Cc1ccsc1-c1cc(-c2ccco2)cc(-c2sccc2C)n1`, the half-inhibitory concentration (IC50) is 38.3 µM in the assay with MDA-MB-231; above 100 µM in the assay with HCT-116; 35.8 µM with HeLa; 98.2 µM with DU-145; above 100 µM in the assay with MCF7. In addition, the inhibition in assay [1] amounted to 14%; in assay [2], 23%; in the assay filed under Bos taurus [3], 92%; in the assay filed under Bos taurus [4], 88%.
In the case of `Clc1ccc(-c2cc(-c3cccs3)nc(-c3cccs3)c2)o1`, the concentration for half-maximal inhibition (IC50) is 54.8 µM in the assay on MDA-MB-231; 95.5 µM with HCT-116; 55.2 µM with HeLa; 88.1 µM with DU-145; above 100 µM in the assay on MCF7. Besides, the inhibition in [1] was determined as 0%; in [2] it was 35%; in the assay listed under Bos taurus [3], 42%; in the assay listed under Bos taurus [4] it was 12%.
Consider `Clc1ccc(-c2cc(-c3ccsc3)nc(-c3cccs3)c2)o1`, for which the half-maximal inhibitory concentration (IC50) is 26.8 µM in the assay with MDA-MB-231; above 100 µM in the assay on HCT-116; 43.7 µM in the assay with HeLa; above 100 µM in the assay on DU-145; above 100 µM with MCF7. The inhibition in assay [1] was found to be 7%; in assay [2], 55%; in the assay filed under Bos taurus [3] it was 50%; in the assay filed under Bos taurus [4] it was 12%.
Turning to `c1cc(-c2cc(-c3ccsc3)nc(-c3ccsc3)c2)co1`, the inhibition amounted to 4% in assay [1], 12% in assay [2], 0% in the assay listed under Bos taurus [3] and 0% in the assay filed under Bos taurus [4].
Turning to `Cc1ccc(-c2cc(-c3ccsc3)nc(-c3sccc3C)c2)o1`, the inhibition (in [1]; in assay [2]; in the assay listed under Bos taurus [3]; in the assay filed under Bos taurus [4]) was 0% in each case.
Regarding `Cc1ccsc1-c1cc(-c2ccoc2)cc(-c2ccsc2)n1`, the inhibition amounted to 0% in assay [1], 0% in assay [2], 13% in the assay listed under Bos taurus [3] and 0% in the assay filed under Bos taurus [4].
Regarding `Cc1ccc(-c2cc(-c3ccsc3)nc(-c3ccsc3)c2)o1`, the inhibition stood at 0% in [1], 5% in assay [2], 0% in the assay listed under Bos taurus [3] and 0% in the assay filed under Bos taurus [4].
Take `COc1cc([C@@H]2c3cc4c(cc3[C@@H](O[C@@H]3O[C@@H]5CO[C@@H](C)O[C@H]5[C@H](O)[C@H]3O)[C@H]3COC(=O)[C@H]23)OCO4)cc(OC)c1O` [ETOPOSIDE]: the IC50 is 16.9 µM in the assay on MDA-MB-231; 17.9 µM with HCT-116; 8.43 µM in the assay on HeLa; 21.1 µM in the assay with DU-145; 18 µM with MCF7. Also, the inhibition in assay [1] amounted to 36%; in assay [2], 73%.
As for `Clc1ccc(-c2cc(-c3ccsc3)nc(-c3ccsc3)c2)o1`, the inhibition in [1] stood at 0%; in assay [2] it was 8%; in the assay filed under Bos taurus [3], 14%; in the assay listed under Bos taurus [4], 0%.
Consider `c1csc(-c2cc(-c3ccoc3)cc(-c3cccs3)n2)c1`, for which the IC50 in the assay with MDA-MB-231 was 23.6 µM; with HCT-116, 50.6 µM; in the assay with HeLa, 8.62 µM; with DU-145 it was above 100 µM; with MCF7, above 100 µM. Moreover, the inhibition is 15% in assay [1], 70% in assay [2], 0% in the assay filed under Bos taurus [3] and 0% in the assay listed under Bos taurus [4].

As a reminder, the inhibition is the relative decrease from the control value, in per cent. The low end stands for a weak effect, the high end for a strong effect. The IC50 is the concentration needed to halve the response being measured. A high value points to weaker potency.

These data come from ChEMBL document CHEMBL1153176, “2,6-Dithienyl-4-furyl pyridines: Synthesis, topoisomerase I and II inhibition, cytotoxicity, structure-activity relationship, and docking study” (Bioorg Med Chem Lett, 2010).
